Experimental findings from PubChem BioAssay are described below.

SMILES strings stand for the structures. Active and inactive are the calls of the source.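 The calls were made as follows, unless noted: active = Her2 level under about 52% in both replicate screens, with viability over 70% of control (limit read from the data); inconclusive = Her2 under the limit in one screen only, or viability under 70%; inactive = Her2 level above the set limit.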

A short description of assay [1]: Her2 expression decrease, cell viability multiplex – SKBR3 breast tumor cells, AlphaScreen, ATP viability, primary screen (AID 461).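 As to Her2 level: lower value means less Her2 protein in the cells.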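 As to viability: percent of carrier control wells set as 100% viability.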 The following applies: SKBR3 Her2 protein level, 18-24 h, measured here: SKBR3 viability, ATP luminescence, at 10 µM.
The target of assay [2] is Receptor tyrosine-protein kinase erbB-2 (Homo sapiens) (UniProt P04626). Described as above. As to conditions: 18-24 h, at 10 µM, stronger effect = lower value.
Assay [3] can be described thus: reduced viability of SK-BR-3 breast cancer cells – cell-based, 24 h, human, pilot screen (AID 572;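 active = viability at or below 10% of carrier control in both of two separate runs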;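 also: compound exposure lasted between 18 and 24 h rather than exactly 24 h; 100% = carrier-treated control wells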). The following applies: SK-BR-3 viability, CellTiter-Glo luminescence, at 10 µM, stronger effect = lower value.
Assay [4] can be described thus: HUVEC growth inhibition – cell-based, human, primary screen (AID 575;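 active = viability at or below 30% in both replicate assays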;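 also: 100% = median of untreated cell wells with 0.1% DMSO on each plate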). As to conditions: HUVEC proliferation, CellTiter-Glo luminescence, 72 h; at 10 µM; stronger effect = lower value. An outline of the steps: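 Test system: HUVEC primary cells. Quantity: 1250 endothelial cells in each well. Dosing: single-point 10 µM, DMSO 0.1% final. Incubation: 72 h treatment at 37 °C. Measured by: CTG luminescence. Control set: DMSO cell controls and MePR drug controls. Plate: collagen-coated 384-well format.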

The nature of assay [5]: H69AR cell proliferation blockers – human, duplicate replicates, primary screen (AID 580;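 active = viability at or under a set limit in both replicates, limit being median viability minus 3 SD, cut at about 48% in these data, passing the limit was not always enough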;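 also: 100% = mean luminescence of untreated wells and 0% = no signal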). As to conditions: H69AR lung tumor cells viability, ATP luminescence, 72 h; at 10 µM; stronger effect = lower value.
Assay [6] in a line: MRP1 drug-resistance reversers in H69AR cells – cell-based, doxorubicin co-treatment, pilot screen (AID 601;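 active = viability loss from added drug above about 55%, and viability with drug at most 40%, in both replicates, limit read from the data, passing the limit was not always enough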). The following applies: CellTiter-Glo, 72 h, at 10 µM; for differential viability (reversal): stronger effect = higher value.
Assay [7] in a line: yeast transport mutant growth inhibition pilot in 384-well plates, post-Golgi transport modulator project (AID 636; in the data active = inhibition above about 31%). The following applies: absorbance 615 nm, about 18 h, stronger effect = higher value.
Assay [8] can be described thus: growth suppression of yeast trafficking mutant, preliminary HTS, modulators of trafficking downstream of Golgi apparatus project, 1536-format plate, OD 615 nm (AID 637; in the data active = inhibition above about 30%). The following applies: yeast transport mutant growth, absorbance 615 nm, 18 h; stronger effect = higher value.
Where [9] appears, read: H69AR cells + 2 uM doxorubicin, measured here: viability with 2 uM doxorubicin, stronger effect = lower value.
The mark [10] stands for this setting: H69AR cells, compound alone cytotoxicity.

Sequence of Receptor tyrosine-protein kinase erbB-2 (Homo sapiens) (P04626 whole entry, looked up): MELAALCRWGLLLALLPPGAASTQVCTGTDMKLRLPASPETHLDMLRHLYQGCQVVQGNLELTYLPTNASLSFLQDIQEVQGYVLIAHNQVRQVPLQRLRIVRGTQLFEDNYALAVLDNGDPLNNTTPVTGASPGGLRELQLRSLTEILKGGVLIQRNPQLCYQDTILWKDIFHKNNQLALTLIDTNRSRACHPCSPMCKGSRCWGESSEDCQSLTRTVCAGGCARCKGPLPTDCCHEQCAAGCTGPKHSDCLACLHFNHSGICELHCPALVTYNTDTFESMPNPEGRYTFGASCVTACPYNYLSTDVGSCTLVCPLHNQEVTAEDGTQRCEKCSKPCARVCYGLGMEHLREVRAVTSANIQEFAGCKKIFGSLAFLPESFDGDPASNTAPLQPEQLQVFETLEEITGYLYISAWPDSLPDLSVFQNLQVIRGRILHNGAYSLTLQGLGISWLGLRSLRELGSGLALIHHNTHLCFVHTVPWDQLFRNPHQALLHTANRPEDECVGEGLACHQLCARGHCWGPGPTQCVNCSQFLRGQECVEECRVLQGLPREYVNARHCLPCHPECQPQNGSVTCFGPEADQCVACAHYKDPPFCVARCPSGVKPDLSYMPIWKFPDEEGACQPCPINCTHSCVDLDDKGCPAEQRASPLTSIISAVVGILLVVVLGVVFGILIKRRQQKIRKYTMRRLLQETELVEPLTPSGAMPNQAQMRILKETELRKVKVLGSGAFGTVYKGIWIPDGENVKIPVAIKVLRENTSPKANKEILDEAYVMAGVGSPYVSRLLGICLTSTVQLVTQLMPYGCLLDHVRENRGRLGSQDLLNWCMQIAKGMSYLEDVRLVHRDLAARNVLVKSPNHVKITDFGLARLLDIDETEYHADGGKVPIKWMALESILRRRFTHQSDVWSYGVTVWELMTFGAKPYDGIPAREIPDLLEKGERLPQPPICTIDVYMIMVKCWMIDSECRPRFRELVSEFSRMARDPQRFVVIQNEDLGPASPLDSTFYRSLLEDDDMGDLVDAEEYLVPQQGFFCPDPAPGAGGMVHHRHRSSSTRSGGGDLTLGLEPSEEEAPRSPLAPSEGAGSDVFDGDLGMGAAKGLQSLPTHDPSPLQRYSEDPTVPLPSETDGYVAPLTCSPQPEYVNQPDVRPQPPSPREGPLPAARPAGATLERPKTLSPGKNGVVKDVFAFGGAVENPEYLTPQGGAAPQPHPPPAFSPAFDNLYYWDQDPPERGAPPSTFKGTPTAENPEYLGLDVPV

As to `CC1CCC2C(C1)c1sc(=O)[nH]c1SC2(C)C` (stereo not given), the viability in assay [1] was 85%; in assay [3], 85% (inactive); in assay [4], 60.5% (inactive); in assay [5], 106% (inactive); in assay [6] (setting [9]), 103%; in assay [6] (setting [10]), 106%. In addition, the Her2 level in assay [2] is 111% (inactive). Further, the differential viability (reversal) in assay [6] (H69AR cells + 2 uM doxorubicin) was 2.79% (inactive). For the same molecule, the inhibition is 0.9% (inactive) in assay [7] and 13.2% (inactive) in assay [8].

Consider `CCNC(=O)CC1C(=O)N(c2ccc(F)cc2)C(=O)N1CCC(C)C` (stereo not given), for which the viability in assay [1] was 103%; in assay [3], 103% (inactive); in assay [4] it was 98.4% (inactive); in assay [5] it was 92.9% (inactive); in assay [6] (setting [9]), 84.5%; in assay [6] (setting [10]) it was 92.9%. Further, the Her2 level in assay [2] was 80.5% (inactive). Moreover, in assay [6] (H69AR cells + 2 uM doxorubicin), the differential viability (reversal) was 8.4% (inactive). Also, the inhibition in assay [7] is 0.66% (inactive); in assay [8], -3.64% (inactive).

With `O=c1c2ccccc2cnn1-c1nc2ccccc2s1`, the viability in assay [1] was 91%; in assay [3], 91% (inactive); in assay [4] it was 63.6% (inactive); in assay [5], 81.6% (inactive); in assay [6] (setting [9]), 81.4%; in assay [6] (setting [10]) it was 81.6%. Besides, the Her2 level in assay [2] is 73% (inactive). The differential viability (reversal) in assay [6] (H69AR cells + 2 uM doxorubicin) was 0.15% (inactive). The inhibition in assay [7] is -7.3% (inactive); in assay [8], -3.33% (inactive).

Regarding `c1ccc(CCn2nnnc2CN2CCN(C3CCCC3)CC2)cc1`, the viability in assay [1] is 97.5%; in assay [3] it was 97.5% (inactive); in assay [4], 109% (inactive); in assay [5] it was 107% (inactive); in assay [6] (setting [9]) it was 87.5%; in assay [6] (setting [10]), 107%. In addition, in assay [2], the Her2 level was 95% (inactive). Moreover, the differential viability (reversal) in assay [6] (H69AR cells + 2 uM doxorubicin) is 19.1% (inactive). Moreover, the inhibition is 2.03% (inactive) in assay [7] and -6.51% (inactive) in assay [8].

Turning to `COC(=O)Nc1ccc(C)cc1NC(=O)OC`, the viability was 86.5% in assay [1]; 86.5% (inactive) in assay [3]; 96.4% (inactive) in assay [4]; 107% (inactive) in assay [5]; 99.5% in assay [6] (setting [9]); 107% in assay [6] (setting [10]). The Her2 level in assay [2] is 102% (inactive). The differential viability (reversal) in assay [6] (H69AR cells + 2 uM doxorubicin) is 7.78% (inactive). Moreover, the inhibition was 0.67% (inactive) in assay [7] and -6.61% (inactive) in assay [8].

For `O=C(CCN1C(=O)c2ccccc2C1=O)OCN1C(=O)c2ccccc2C1=O`, the viability in assay [1] was 95%; in assay [3] it was 95% (inactive); in assay [4] it was 97.7% (inactive); in assay [5], 91.8% (inactive); in assay [6] (setting [9]), 102%; in assay [6] (setting [10]), 91.8%. Also, the Her2 level in assay [2] was 108% (inactive). Further, the differential viability (reversal) in assay [6] (H69AR cells + 2 uM doxorubicin) was -10.6% (inactive). In addition, the inhibition in assay [7] is 6.8% (inactive); in assay [8], -3.17% (inactive).

As for `O=C(c1ccc(COc2c(F)c(F)c(F)c(F)c2F)o1)N1CCOCC1`, the viability in assay [1] is 111%; in assay [3] it was 111% (inactive); in assay [4], 100% (inactive); in assay [5], 88% (inactive); in assay [6] (setting [9]) it was 80.3%; in assay [6] (setting [10]), 88%. Also, the Her2 level in assay [2] was 98.5% (inactive). In addition, in assay [6] (H69AR cells + 2 uM doxorubicin), the differential viability (reversal) was 7.68% (inactive). Moreover, the inhibition was -5.81% (inactive) in assay [7] and 6.98% (inactive) in assay [8].

Consider `CC1=CC2=C(OC1N(C)C)c1cccc3cccc(c13)C2=O` (stereo not given), for which the viability was 106% in assay [1]; 106% (inactive) in assay [3]; 83% (inactive) in assay [4]; 78.5% (inactive) in assay [5]; 78.9% in assay [6] (setting [9]); 78.5% in assay [6] (setting [10]). For the same molecule, the Her2 level in assay [2] is 65% (inactive). The differential viability (reversal) in assay [6] (H69AR cells + 2 uM doxorubicin) is -0.375% (inactive). The inhibition in assay [7] was 2.21% (inactive); in assay [8], 6.17% (inactive).

Turning to `COc1ccc2c(=O)c3c(=O)n(Cc4ccco4)c(C(C)C)nc3oc2c1`, the viability was 96% in assay [1]; 96% (inactive) in assay [3]; 101% (inactive) in assay [4]; 99.4% (inactive) in assay [5]; 90.1% in assay [6] (setting [9]); 99.4% in assay [6] (setting [10]). Further, the Her2 level in assay [2] was 93% (inactive). Moreover, the differential viability (reversal) in assay [6] (H69AR cells + 2 uM doxorubicin) was 9.28% (inactive). In addition, the results for the inhibition in assay [7] and in assay [8] were -3.73% (inactive) and -9.52% (inactive), respectively.

Take `O=C(Cn1cnc2c(nnn2Cc2ccc(Cl)cc2)c1=O)NCC1CCCO1` (stereo not given): the viability in assay [1] was 120%; in assay [3], 120% (inactive); in assay [4], 101% (inactive); in assay [5], 106% (inactive); in assay [6] (setting [9]), 94.7%; in assay [6] (setting [10]), 106%. In assay [2], the Her2 level is 78% (inactive). The differential viability (reversal) in assay [6] (H69AR cells + 2 uM doxorubicin) was 10.8% (inactive). The figures for the inhibition in assay [7] and in assay [8] were -10.1% (inactive) and -1.27% (inactive), respectively.

For `CCOc1ccccc1NC(=O)C1CCCN(C(=O)NCc2ccccc2)C1` (stereo not given), the viability in assay [1] is 102%; in assay [3], 102% (inactive); in assay [4], 96.8% (inactive); in assay [5], 100% (inactive); in assay [6] (setting [9]) it was 96.6%; in assay [6] (setting [10]), 100%. Also, in assay [2], the Her2 level is 89.5% (inactive). Also, the differential viability (reversal) in assay [6] (H69AR cells + 2 uM doxorubicin) is 3.45% (inactive). The inhibition is -2.13% (inactive) in assay [7] and 4.26% (inactive) in assay [8].

Consider `Cc1nc(NC(=O)C2CC3CCCC(C2)C3=O)sc1C` (stereo not given), for which the viability is 99.5% in assay [1]; 99.5% (inactive) in assay [3]; 95% (inactive) in assay [4]; 82.8% (inactive) in assay [5]; 85.7% in assay [6] (setting [9]); 82.8% in assay [6] (setting [10]). In addition, the Her2 level in assay [2] was 99.5% (inactive). Moreover, the differential viability (reversal) in assay [6] (H69AR cells + 2 uM doxorubicin) was -2.88% (inactive). For the same molecule, the results for the inhibition in assay [7] and in assay [8] were 0.39% (inactive) and -6.39% (inactive), respectively.

In the case of `Cc1cc(C)c2c(n1)nn1c(N3CCOCC3)cc(C)nc21`, the viability in assay [1] was 90%; in assay [3] it was 90% (inactive); in assay [4] it was 110% (inactive); in assay [5] it was 87.1% (inactive); in assay [6] (setting [9]) it was 93.4%; in assay [6] (setting [10]), 87.1%. Moreover, the Her2 level in assay [2] is 87.5% (inactive). The differential viability (reversal) in assay [6] (H69AR cells + 2 uM doxorubicin) is -6.34% (inactive). For the same molecule, the values for the inhibition in assay [7] and in assay [8] were -4.86% (inactive) and 0.79% (inactive), respectively.

For the molecule `Cc1cccc(CS(=O)(=O)Cc2ccc(C(=O)NCC3CCCO3)o2)c1` (stereo not given), the viability is 85.5% in assay [1]; 85.5% (inactive) in assay [3]; 114% (inactive) in assay [4]; 94.7% (inactive) in assay [5]; 103% in assay [6] (setting [9]); 94.7% in assay [6] (setting [10]). In assay [2], the Her2 level was 108% (inactive). For the same molecule, the differential viability (reversal) in assay [6] (H69AR cells + 2 uM doxorubicin) is -7.89% (inactive). Moreover, the inhibition in assay [7] was -2.89% (inactive); in assay [8], -4.19% (inactive).
